Reference: ChEMBL document CHEMBL4715765, “Fluoro analogs of bioactive oxy-sterols: Synthesis of an EBI2 agonist with enhanced metabolic stability” (Bioorg Med Chem Lett, 2016)

Assays:
[1] = molecular target: T1, G-protein coupled receptor 183 (Homo sapiens, UniProt P32249); assay: Agonist activity at Go2-q-coupled EBI2 (unknown origin) expressed in COS7 cell membranes assessed as stimulation of [35S]GTPgammaS binding preincubated for 20 mins followed by [35S]GTPgammaS addition and measured after 1 hr by scintillation counting analysis; format: functional, Membrane
T1 sequence (P32249 whole entry): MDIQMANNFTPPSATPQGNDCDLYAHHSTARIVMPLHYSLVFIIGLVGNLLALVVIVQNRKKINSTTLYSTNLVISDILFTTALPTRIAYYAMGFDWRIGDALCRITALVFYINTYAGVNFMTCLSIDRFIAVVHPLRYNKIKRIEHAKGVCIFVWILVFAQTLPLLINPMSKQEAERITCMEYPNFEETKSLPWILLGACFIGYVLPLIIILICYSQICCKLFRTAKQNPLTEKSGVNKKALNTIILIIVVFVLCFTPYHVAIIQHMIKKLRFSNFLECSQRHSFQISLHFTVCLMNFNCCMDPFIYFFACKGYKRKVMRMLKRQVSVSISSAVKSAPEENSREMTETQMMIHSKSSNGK
Procedure, shortened: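 [35S]GTPγS binding measured in membranes of COS7 cells transiently transfected with human, rat or mouse EBI2, with receptor coupled through Go2. Compounds tested as concentration-response series (log M plots) to give EC50 and % Emax for each species' receptor.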

[2] = molecular target: T1, G-protein coupled receptor 183; assay: Agonist activity at Go2-q-coupled human EBI2 expressed in COS7 cell membranes assessed as stimulation of [35S]GTPgammaS binding preincubated for 20 mins followed by [35S]GTPgammaS addition and measured after 1 hr by scintillation counting analysis; format: functional, Membrane
Procedure, shortened: (§1)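 [35S]GTPγS binding measured on COS7 cells transiently transfected with human, rat or mouse EBI2, using a Gαo2 chimera set-up. Concentration-response testing ran up to a top concentration of 1. EC50 and % Emax were taken from the curves, with Emax referenced to 7α,25-OHC.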

[3] = Metabolic stability in human liver microsomes assessed as half life; format: ADME, Microsome
[4] = Metabolic stability in rat liver microsomes assessed as half life; format: ADME, Microsome
[5] = molecular target: G-protein coupled receptor 183 (Mus musculus) (UniProt Q3U6B2); assay: Agonist activity at Go2-q-coupled mouse EBI2 expressed in COS7 cell membranes assessed as stimulation of [35S]GTPgammaS binding at 1 uM preincubated for 20 mins followed by [35S]GTPgammaS addition and measured after 1 hr by scintillation counting analysis relative to control; format: functional; details: Membrane, filed as agonist, time 80.0 min; procedure, shortened: as §1
Chain of G-protein coupled receptor 183 (Mus musculus) (Q3U6B2 whole entry): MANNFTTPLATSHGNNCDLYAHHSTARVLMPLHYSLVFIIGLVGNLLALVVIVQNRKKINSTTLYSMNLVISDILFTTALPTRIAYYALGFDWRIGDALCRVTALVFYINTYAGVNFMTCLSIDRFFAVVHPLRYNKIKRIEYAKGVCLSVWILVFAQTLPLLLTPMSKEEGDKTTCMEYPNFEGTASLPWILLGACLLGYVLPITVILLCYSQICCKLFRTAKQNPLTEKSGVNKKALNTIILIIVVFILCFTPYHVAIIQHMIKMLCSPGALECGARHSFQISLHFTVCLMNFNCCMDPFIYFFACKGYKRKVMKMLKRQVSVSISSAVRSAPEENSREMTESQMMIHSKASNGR

[6] = molecular target: G-protein coupled receptor 183 (Mus musculus, UniProt Q3U6B2); assay: Agonist activity at Go2-q-coupled mouse EBI2 expressed in COS7 cell membranes assessed as stimulation of [35S]GTPgammaS binding preincubated for 20 mins followed by [35S]GTPgammaS addition and measured after 1 hr by scintillation counting analysis; format: functional, Membrane; procedure, shortened: as §1
Chain of G-protein coupled receptor 183 (Mus musculus, UniProt Q3U6B2) (Q3U6B2 whole entry): as above

[7] = molecular target: G-protein coupled receptor 183 (Rattus norvegicus) (UniProt D4A7K7); assay: Agonist activity at Go2-q-coupled rat EBI2 expressed in COS7 cell membranes assessed as stimulation of [35S]GTPgammaS binding at 1 uM preincubated for 20 mins followed by [35S]GTPgammaS addition and measured after 1 hr by scintillation counting analysis relative to control; details: Membrane, filed as agonist, time 80.0 min; procedure, shortened: as §1
Chain of G-protein coupled receptor 183 (Rattus norvegicus) (D4A7K7 whole entry): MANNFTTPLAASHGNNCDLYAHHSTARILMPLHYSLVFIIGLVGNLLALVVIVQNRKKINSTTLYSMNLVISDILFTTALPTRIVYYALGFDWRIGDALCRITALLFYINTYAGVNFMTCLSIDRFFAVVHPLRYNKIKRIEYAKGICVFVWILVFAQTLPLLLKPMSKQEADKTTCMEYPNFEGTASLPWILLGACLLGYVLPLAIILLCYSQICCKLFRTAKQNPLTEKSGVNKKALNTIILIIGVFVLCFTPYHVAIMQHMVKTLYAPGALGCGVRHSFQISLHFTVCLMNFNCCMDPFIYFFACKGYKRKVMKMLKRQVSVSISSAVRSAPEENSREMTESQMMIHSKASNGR

[8] = Metabolic stability in mouse liver microsomes assessed as half life; format: ADME, Microsome
[9] = Tmax in mouse at 20 mg/kg, ip; format: ADME, organism-based; details: in vivo
[10] = Tmax in mouse at 20 mg/kg, sc; format: ADME, organism-based; details: in vivo
[11] = Cmax in mouse at 20 mg/kg, sc; format: ADME, organism-based; set-up: route subcutaneous, dose 20 mg/kg; details: in vivo
[12] = molecular target: T1, G-protein coupled receptor 183; assay: Agonist activity at Go2-q-coupled human EBI2 expressed in COS7 cell membranes assessed as stimulation of [35S]GTPgammaS binding at 1 uM preincubated for 20 mins followed by [35S]GTPgammaS addition and measured after 1 hr by scintillation counting analysis relative to control; format: functional; details: Membrane, filed as agonist, time 80.0 min; procedure, shortened: as §1
[13] = AUClast in mouse at 20 mg/kg, sc; format: ADME, organism-based; set-up: time 0 - last, route subcutaneous, dose 20 mg/kg; details: in vivo
[14] = Terminal half life in mouse at 20 mg/kg, sc; format: ADME, organism-based; details: in vivo, read-out: beta t1/2 (converted)
[15] = Cmax in mouse at 20 mg/kg, ip; format: ADME, organism-based; set-up: route intraperitoneal, dose 20 mg/kg; details: in vivo
[16] = molecular target: G-protein coupled receptor 183 (Rattus norvegicus, UniProt D4A7K7); assay: Agonist activity at Go2-q-coupled rat EBI2 expressed in COS7 cell membranes assessed as stimulation of [35S]GTPgammaS binding preincubated for 20 mins followed by [35S]GTPgammaS addition and measured after 1 hr by scintillation counting analysis; set-up: species or system Membrane; procedure, shortened: as §1
Chain of G-protein coupled receptor 183 (Rattus norvegicus, UniProt D4A7K7) (D4A7K7 whole entry): as above

[17] = AUClast in mouse at 20 mg/kg, ip; format: ADME, organism-based; set-up: route intraperitoneal, time 0 - last, dose 20 mg/kg; details: in vivo
[18] = Terminal half life in mouse at 20 mg/kg, ip; format: ADME, organism-based; details: in vivo, read-out: beta t1/2 (converted)
[19] = Elimination half-life in po dosed mouse; format: ADME, organism-based; details: in vivo, read-out: beta t1/2 (converted)

EC50 [2] [nM]	Emax [5] [%]	EC50 [6] [nM]	Emax [7] [%]	Emax [12] [%]	EC50 [16] [nM]	SMILES	EC50 [1] [nM]	half-life [3] [min]	half-life [4] [min]	half-life [8] [min]	further results
						CC(CO)CCC[C@@H](C)[C@H]1CC[C@H]2[C@H]3C(CC[C@]12C)[C@@]1(C)CC[C@H](O)CC1=C[C@H]3O (single isomer, unassigned)	1.3				
						C[C@H](CCCC(C)(C)O)[C@H]1CC[C@H]2[C@@H]3[C@@H](O)C=C4C[C@@H](O)CC[C@]4(C)[C@H]3CC[C@]12C	2.1				
4.1	60	14.4	88	100	14.4	C[C@H](CCCC(C)(C)O)[C@H]1CC[C@H]2[C@H]3[C@H](CC[C@]12C)[C@@]1(C)CC[C@H](O)CC1=C[C@@]3(O)C(F)(F)F					
0.102	136	1.64	116	122	1.08	C[C@H](CCCC(C)(C)O)[C@H]1CC[C@H]2[C@H]3[C@H](CC[C@]12C)[C@@]1(C)CC[C@H](O)CC1=C[C@]3(O)C(F)(F)F		131	31	> 180	half-life [19]: 600 min
						CC(CO)CCC[C@@H](C)[C@H]1CC[C@H]2[C@H]3C(CC[C@]12C)[C@@]1(C)CC[C@H](O)CC1=C[C@@H]3O (single isomer, unassigned)	51				

SMILES	EC50 [2] [nM]	Emax [5] [%]	EC50 [6] [nM]	Emax [7] [%]	Emax [12] [%]	EC50 [16] [nM]	EC50 [1] [nM]	half-life [3] [min]	half-life [4] [min]	half-life [8] [min]	further results
C[C@H](CCCC(C)(C)O)[C@H]1CC[C@H]2[C@@H]3[C@H](O)C=C4C[C@@H](O)CC[C@]4(C)[C@H]3CC[C@]12C	0.032	100	0.702	100	100	1.31	0.14	30	15	11	Tmax [9]: 15 min; Tmax [10]: 19.8 min; Cmax [11]: 4340 ng/mL; AUC(0-t) [13]: 3140 ng·h/mL; half-life [14]: 30 min; Cmax [15]: 4460 ng/mL; AUC(0-t) [17]: 2940 ng·h/mL; half-life [18]: 24 min
